Results from ChEMBL document CHEMBL1128440 (J Med Chem, 1995).

Assays:
[1] = species on record: Rattus norvegicus; test: Tissue biodistribution into estrogen-primed immature female rat uterus at 1 hr time interval; assay type: ADME, organism-based; settings: in vivo
Summary of the method: (§1)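 Immature female Sprague-Dawley rats (25 days old, ≈50 g, five per time point) primed with estradiol, 5 μg sc daily for 2 days in 50% ethanol/sunflower seed oil, used 24 h after the last injection. The 18F-labeled ligand was given iv by tail vein in 10% ethanol/saline. Decapitated at 1 or 3 h; blood and organs weighed and gamma-counted. Reported as %ID/g ± SD, n = 5.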

[2] = species on record: Rattus norvegicus; test: Tissue biodistribution into estrogen-primed immature female rat brain at 1 hr low time interval; assay type: ADME, organism-based; settings: in vivo; summary of the method: as §1
[3] = species on record: Rattus norvegicus; test: Tissue biodistribution into estrogen-primed immature female rat blood at 1 hr low time interval; assay type: ADME, organism-based; settings: in vivo; summary of the method: as §1
[4] = species on record: Rattus norvegicus; test: Tissue biodistribution into estrogen-primed immature female rat uterus/muscle at 1 hr blocked time interval; assay type: ADME, organism-based; settings: in vivo; summary of the method: as §1
[5] = species on record: Rattus norvegicus; test: Tissue biodistribution into estrogen-primed immature female rat uterus at 1 hr blocked time interval; assay type: ADME, organism-based; settings: in vivo; summary of the method: as §1
[6] = species on record: Rattus norvegicus; test: Tissue biodistribution into estrogen-primed immature female rat uterus/blood at 1 hr time interval; assay type: ADME, organism-based; settings: in vivo; summary of the method: as §1
[7] = species on record: Rattus norvegicus; test: Tissue biodistribution into estrogen-primed immature female rat ovaries at 1 hr low time interval; assay type: ADME, organism-based, Female gonad; settings: in vivo; summary of the method: as §1
[8] = species on record: Rattus norvegicus; test: Tissue biodistribution into estrogen-primed immature female rat kidney at 3 hr time interval; assay type: ADME, organism-based; settings: in vivo; summary of the method: as §1
[9] = species on record: Rattus norvegicus; test: Tissue biodistribution into estrogen-primed immature female rat lung at 1 hr blocked time interval; assay type: ADME, organism-based; settings: in vivo; summary of the method: as §1
[10] = species on record: Rattus norvegicus; test: Tissue biodistribution into estrogen-primed immature female rat bone at 1 hr low time interval; assay type: ADME, organism-based, Bone element; settings: in vivo; summary of the method: as §1
[11] = species on record: Rattus norvegicus; test: Tissue biodistribution into estrogen-primed immature female rat fat at 1 hr time interval; assay type: ADME, organism-based, Adipose tissue; settings: in vivo; summary of the method: as §1
[12] = species on record: Rattus norvegicus; test: Tissue biodistribution into estrogen-primed immature female rat blood at 3 hr time interval; assay type: ADME, organism-based; settings: in vivo; summary of the method: as §1
[13] = Partition coefficient (logP); assay type: physicochemical; settings: octanol/water
Summary of the method: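 log P(o/w) (octanol/water) estimated by a reversed-phase HPLC method.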

[14] = species on record: Rattus norvegicus; test: Tissue biodistribution into estrogen-primed immature female rat blood at 1 hr time interval; assay type: ADME, organism-based; settings: in vivo; summary of the method: as §1
[15] = species on record: Rattus norvegicus; test: Tissue biodistribution into estrogen-primed immature female rat uterus/muscle at 3 hr time interval; assay type: ADME, organism-based; settings: in vivo
[16] = species on record: Rattus norvegicus; test: Tissue biodistribution into estrogen-primed immature female rat brain at 1 hr time interval; assay type: ADME, organism-based; settings: in vivo; summary of the method: as §1
[17] = species on record: Rattus norvegicus; test: Tissue biodistribution into estrogen-primed immature female rat bone at 3 hr time interval; assay type: ADME, organism-based, Bone element; settings: in vivo; summary of the method: as §1
[18] = species on record: Rattus norvegicus; test: Tissue biodistribution into estrogen-primed immature female rat liver at 3 hr time interval; assay type: ADME, organism-based; settings: in vivo; summary of the method: as §1
[19] = species on record: Rattus norvegicus; test: Tissue biodistribution into estrogen-primed immature female rat liver at 1 hr time interval; assay type: ADME, organism-based; settings: in vivo; summary of the method: as §1
[20] = species on record: Rattus norvegicus; test: Tissue biodistribution into estrogen-primed immature female rat kidney at 1 hr low time interval; assay type: ADME, organism-based; settings: in vivo; summary of the method: as §1
[21] = species on record: Rattus norvegicus; test: Tissue biodistribution into estrogen-primed immature female rat muscle at 1 hr time interval; assay type: ADME, organism-based; settings: in vivo; summary of the method: as §1
[22] = species on record: Rattus norvegicus; test: Tissue biodistribution into estrogen-primed immature female rat liver at 1 hr blocked time interval; assay type: ADME, organism-based; settings: in vivo; summary of the method: as §1
[23] = species on record: Rattus norvegicus; test: Tissue biodistribution into estrogen-primed immature female rat ovaries at 3 hr time interval; assay type: ADME, organism-based, Female gonad; settings: in vivo; summary of the method: as §1
[24] = species on record: Rattus norvegicus; test: Tissue biodistribution into estrogen-primed immature female rat ovaries at 1 hr blocked time interval; assay type: ADME, organism-based; settings: in vivo; summary of the method: as §1

For `C[C@]12CCC3C(CCC4=CC(=O)CC[C@@H]43)C1C[C@H]1OC(c3ccco3)O[C@]12C(=O)CF` (stereo not given in full), the Injected dose/g [1] was 6.8%, the Injected dose/g [2] was 0.4% and the Injected dose/g [3] was 0.35%. For the same compound, the uterus/muscle ratio [4] was 2.34, the Injected dose/g [5] was 1.68% and the “Uterus to blood concentration ratio” value [6] was 18.18%. The Injected dose/g [7] was 2.13%, the Injected dose/g [8] was 0.73% and the Injected dose/g [9] was 1.16%. The Injected dose/g [10] was 0.99%, the Injected dose/g [11] was 2.16% and the Injected dose/g [12] was 0.19%. For the same compound, the logP [13] was 4.11, the logP ([13]; read-out: logP) was 3.87 and the Injected dose/g [14] was 0.38%. For the same compound, the ratio [15] was 32.2, the Injected dose/g [16] was 0.57% and the Injected dose/g [17] was 1.3%. The Injected dose/g [18] was 1.65%, the Injected dose/g [19] was 2.4% and the Injected dose/g [20] was 1.14%. It also gave an Injected dose/g [21] of 0.59%, an Injected dose/g [22] of 2.49% and an Injected dose/g [23] of 2.62%. The Injected dose/g [24] was 1.65%.
